# Measurements as given in ChEMBL document CHEMBL1152376, “N-[(Dihydroxyphenyl)acyl]serotonins as potent inhibitors of tyrosinase from mouse and human melanoma cells” (Bioorg Med Chem Lett, 2009).
# The source made the active and inactive calls. No cut-off for these calls is given here.
# Columns and labels:
# B16 [1] = assay: Ratio of IC50 of drug to IC50 of kojic acid for antimelanogenic activity in mouse B16 cells; assay type: functional
# Procedure, shortened: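 B16 cells (1.5 × 10⁴ per well) were cultured 1 day, given compound in ethanol (stock 0–10 mM), and incubated 2 days. Medium darkening from extracellular melanin was read at 415 nm and IC50 derived.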
# B16 [2] = assay: Cytotoxicity against mouse B16 cells assessed as cell viability at < 30 uM after 2 days by tetrazolium reduction assay; assay type: cell-based; details: b16, 48 h
# Procedure, shortened: (§1)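 B16 cells seeded at 1.5 × 10⁴ per well, cultured 1 day, then given compound in ethanol (stock 0–10 mM) and incubated 2 days. Medium aspirated and viability measured with a tetrazolium reagent. Values are means of 8 or 9 wells, with Student's t-test against control.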
# B16 [3] = assay: Antimelanogenic activity in mouse B16 cells assessed as inhibition of intracellular melanin accumulation at 2 to 40 uM after 2 days; assay type: functional, cell-based
# Procedure, shortened: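 B16 cells grown in DMEM with 15% FBS, seeded at 7.5 × 10⁴ cells per well, cultured 1 day, then given compound in ethanol and incubated 2 days. Cells scraped, washed with PBS and sonicated in 0.2 ml 1 N NaOH. Intracellular melanin read as homogenate absorbance at 415 nm, expressed as % control.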
# Tyrosinase [4] = biological target: T1, Tyrosinase (Mus musculus, UniProt P11344); assay: Apparent noncompetitive inhibition of catecholase activity of tyrosinase in mouse B16 cells by Lineweaver-Burke plot analysis; assay type: cell-based; details: read-out: Ki(app)
# T1 sequence (P11344 whole entry): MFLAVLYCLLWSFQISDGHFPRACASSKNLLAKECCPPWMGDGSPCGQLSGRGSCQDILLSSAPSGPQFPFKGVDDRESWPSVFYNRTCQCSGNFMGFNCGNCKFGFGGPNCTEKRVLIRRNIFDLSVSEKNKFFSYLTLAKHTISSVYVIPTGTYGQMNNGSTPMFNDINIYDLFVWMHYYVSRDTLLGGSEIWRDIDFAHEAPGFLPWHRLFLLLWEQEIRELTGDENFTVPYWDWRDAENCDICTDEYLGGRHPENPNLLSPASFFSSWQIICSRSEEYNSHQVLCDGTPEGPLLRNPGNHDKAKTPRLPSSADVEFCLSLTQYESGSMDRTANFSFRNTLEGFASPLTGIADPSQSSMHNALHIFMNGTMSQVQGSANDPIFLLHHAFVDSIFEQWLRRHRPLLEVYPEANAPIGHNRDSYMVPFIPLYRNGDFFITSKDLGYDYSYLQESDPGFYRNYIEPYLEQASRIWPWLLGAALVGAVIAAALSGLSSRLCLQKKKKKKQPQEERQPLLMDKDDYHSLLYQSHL
# Procedure, shortened: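 Tyrosinase extracted from B16 cells (DMEM, 15% FBS) was assayed with L-DOPA in 50 mM phosphate buffer pH 6.8 at 37 °C. Dopachrome formation over 5 min was read at 475 nm (ε = 3700 M⁻¹ cm⁻¹). Inhibitor was tested at several fixed levels (e.g. 0–70 µM), L-DOPA was varied, Lineweaver–Burk lines were fitted by least squares, and apparent Ki was derived.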
# Tyrosinase [5] = biological target: T1, Tyrosinase; assay: Inhibition of catecholase activity of tyrosinase in mouse B16 cells assessed as dopachrome formation; assay type: cell-based
# [6] = Cytotoxicity against mouse B16 cells assessed as cell viability at 20 uM after 2 days by tetrazolium reduction assay; assay type: cell-based; details: read-out: Activity; procedure, shortened: as §1
# [7] = Cytotoxicity against human HMVII cells assessed as cell viability at 40 uM after 2 days by tetrazolium reduction assay; assay type: cell-based; details: hmv-2, 48 h
# Procedure, shortened: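 HMV-II cells given compound in ethanol and incubated 2 days, then viability measured by tetrazolium reduction. Values are % control, mean ± SEM (n = 3–4) from a representative repeated experiment.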
# B16 [8] = assay: Antimelanogenic activity in mouse B16 cells assessed as inhibition of extracellular melanin formation after 2 days; details: B16, 48 h
# [9] = Antimelanogenic activity in human HMVII cells assessed as inhibition of intracellular melanin accumulation at 20 to 40 uM after 2 days; assay type: functional, HMV-2
# B16 [10] = assay: Cytotoxicity against mouse B16 cells assessed as cell viability at 10 to 30 uM after 2 days by tetrazolium reduction assay; assay type: cell-based; details: b16, 48 h; procedure, shortened: as §1
# [11] = Cytotoxicity against mouse B16 cells assessed as cell viability at 200 uM after 2 days by tetrazolium reduction assay; assay type: cell-based; details: read-out: Activity
# Procedure, shortened: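 B16 mouse melanoma cells in DMEM with 15% FBS, seeded at 1.5 × 10⁴ cells per well and cultured 1 day. Compound then added in ethanol and incubated 2 days. Medium aspirated and viability read with a tetrazolium reagent. Means of 8 or 9 wells, Student's t-test versus control.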
# [12] = biological target: T2, Tyrosinase (Mus musculus) (UniProt P11344); assay: Inhibition of catecholase activity of tyrosinase in mouse B16 cells assessed as residual activity at […] preincubated for 5 to 30 mins in absence of L-DOPA substrate; assay type: cell-based
# T2 sequence (whole entry): T1 sequence (P11344 whole entry)
# Procedure, shortened: (§2)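 Enzyme was preincubated with inhibitor (added in ethanol as a 20 mM stock) in 50 mM phosphate buffer pH 6.8, with or without 0.125 mM L-DOPA, at 37 °C for 5, 10, 20 or 30 min. Buffer containing 5.3 mM L-DOPA was then added and dopachrome read at 475 nm. Control (=100) was 31 min preincubation without inhibitor; mean ± sd, n = 3.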
# [13] = biological target: T2, Tyrosinase (Mus musculus); assay: Inhibition of catecholase activity of tyrosinase in mouse B16 cells assessed as residual activity at […] measured after preincubation presence of L-DOPA substrate; assay type: cell-based; details: TDE = time-dependent effect; procedure, shortened: as §2
SMILES,IC50 (Tyrosinase [5]) [µM],"viability at 48 h, 20 µM [6] [%]",IC50 (B16 [8]) [µM],Activity (B16 [10]),other results
O=C(NCCc1c[nH]c2ccc(O)cc12)c1ccc(O)c(O)c1,73,99,3,–,Ratio IC50 (B16 [1]): 40; Activity (B16 [2]): Non-toxic; Activity (B16 [3]): inactive; Ki (Tyrosinase [4]): 64 µM; Activity [7]: Toxic; inhibition (INH) [9]: 20%
NCCc1c[nH]c2ccc(O)cc12 [SEROTONIN],550,101,> 30,–,–
NC(=O)c1ccc(O)c(O)c1 [PROTOCATECHUAMIDE],–,–,–,–,Ki (Tyrosinase [4]; in the assay text read “Competitive” for “Apparent noncompetitive”): 3700 µM
O=C(NCCc1c[nH]c2ccccc12)c1ccc(O)c(O)c1,–,69,–,Toxic,–
O=C(NCCc1c[nH]c2ccccc12)c1ccc(O)cc1,–,94,> 30,–,–
COc1ccc2[nH]cc(CCNC(=O)/C=C/c3ccc(O)c(O)c3)c2c1,–,41,–,Toxic,–
O=C(NCCc1c[nH]c2ccc(O)cc12)c1ccccc1,333,96,> 30,–,–
O=C(/C=C/c1ccc(O)c(O)c1)NCCc1c[nH]c2ccc(O)cc12 [N-CAFFEOYLSEROTONIN],28,99,15,–,Activity (B16 [2]): Non-toxic
O=C(NCCc1c[nH]c2ccc(O)cc12)c1ccc(O)cc1,233,100,> 30,–,–
COc1cc(/C=C/C(=O)NCCc2c[nH]c3ccc(O)cc23)ccc1O [N-FERULOYL SEROTONIN],216,100,23,–,Activity (B16 [2]): Non-toxic
COc1cc(/C=C/C(=O)NCCc2c[nH]c3ccccc23)ccc1O,–,102,> 30,–,–
COc1cc(C(=O)NCCc2c[nH]c3ccc(O)cc23)ccc1O,211,93,> 30,–,Activity (B16 [2]): Non-toxic
O=c1cc(CO)occ1O [KOJIC ACID],–,–,111,–,"viability at 48 h, 200 µM [11]: 99%"
O=C(NCCc1c[nH]c2ccccc12)c1ccccc1,–,85,–,Toxic,–
O=C(/C=C/c1ccc(O)c(O)c1)NCCc1c[nH]c2ccccc12,–,54,–,Toxic,–
Oc1ccc2[nH]ccc2c1,68,100,13,–,–
CC(=O)NCCc1c[nH]c2ccc(O)cc12 [ACETYLSEROTONIN],311,93,> 30,–,Activity [12]: Active; Activity [13]: tde; Ki (Tyrosinase [4]): 240 µM
O=C(/C=C/c1ccc(O)c(O)c1)NCCc1ccc(O)cc1,–,84,–,Toxic,–
O=C(NCCc1ccc(O)cc1)c1ccc(O)c(O)c1,–,88,–,Toxic,–
O=C(NCCc1c[nH]c2ccc(O)cc12)c1ccc(O)cc1O,42,101,15,–,Activity (B16 [2]): Non-toxic
